# Activity calls are given as the source filed them. The calls are words filed in the database; no cut-off is given here.
# What was measured:
# [1] = system: Mus musculus; assay: Antidiabetic activity in STZ-induced Kunming mouse model of diabetes assessed as reduction in blood glucose level at 80 mg/kg, po administered daily via gavage for 8 weeks and measured at week 8; format: functional; settings: 1344 h
# [2] = system: Mus musculus; assay: Reno-protective activity in STZ-induced Kunming mouse model of diabetes assessed as urinary total protein excretion at 80 mg/kg, po administered daily via gavage for 8 weeks and measured at week 4 relative to control; format: functional; settings: time 4 weeks
# [3] = system: Mus musculus; assay: Reno-protective activity in STZ-induced Kunming mouse model of diabetes assessed as normal kidney structure at 80 mg/kg, po administered QD via gavage for 4 weeks by H and E staining based histological analysis; format: functional, organism-based
# [4] = system: Mus musculus; assay: Antioxidant activity in STZ-induced diabetic Kunming mouse assessed as increase in GSH level in kidney at 80 mg/kg, po administered QD via gavage for 4 weeks and measured at 6 hrs post-final drug dose by microplate reader analysis; format: functional
# [5] = system: Mus musculus; assay: Antidiabetic activity in STZ-induced Kunming mouse model of diabetes assessed as improvement in glucose tolerance at 80 mg/kg, po QD administered via gavage and measured for 120 mins by intraperitoneal GTT
# [6] = system: Brain; assay: Antioxidant activity in rat brain assessed as inhibition of lipid peroxidation at 50 to 100 uM by TBARS assay; format: functional, tissue-based; settings: dose 50-100 µM
# Procedure, shortened: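 Rat brain freshly homogenized in ice-cold saline and centrifuged; supernatant protein measured by Coomassie. Hydroxyl radical-driven lipid peroxidation read as MDA/TBARS with a commercial kit.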
# [7] = system: Mus musculus; assay: Antioxidant activity in STZ-induced diabetic Kunming mouse assessed as rise in liver MDA level at 160 mg/kg, po administered daily via gavage for 8 weeks and measured at 6 hrs post-final drug dose relative to normal group; format: functional
# [8] = system: Mus musculus; assay: Antidiabetic activity in STZ-induced Kunming mouse model of diabetes assessed as reduction in blood glucose level at 80 mg/kg, po administered daily via gavage for 8 weeks and measured at week 4; format: functional; settings: 672 h, time 4 weeks
# [9] = system: Mus musculus; assay: Antioxidant activity in STZ-induced diabetic Kunming mouse assessed as reduction in liver MDA level at 80 mg/kg, po administered daily via gavage for 8 weeks and measured at 6 hrs post-final drug dose relative to normal group; format: functional; settings: 1344 h
# [10] = system: Mus musculus; assay: Antioxidant activity in STZ-induced diabetic Kunming mouse assessed as increase in GSH level in kidney at 80 mg/kg, po administered daily via gavage for 8 weeks and measured at 6 hrs post-final drug dose by microplate reader analysis; format: functional
# [11] = system: Mus musculus; assay: Antidiabetic activity in STZ-induced Kunming mouse model of diabetes assessed as reduction in blood glucose level at 80 to 160 mg/kg, po administered daily via gavage for 8 weeks and measured at 2 to 5 hrs post-last drug dose; format: functional, organism-based; settings: dose 80-160 mg/kg
# [12] = system: Mus musculus; assay: Reno-protective activity in STZ-induced Kunming mouse model of diabetes assessed as urinary total protein excretion at 80 mg/kg, po administered daily via gavage for 8 weeks and measured at week 6 relative to control; format: functional; settings: time 6 weeks
# [13] = system: Mus musculus; assay: Reno-protective activity in STZ-induced Kunming mouse model of diabetes assessed as reduction in albumin to creatinine ratio at 80 mg/kg, po administered daily via gavage for 8 weeks; format: functional; settings: 1344 h
# [14] = system: Mus musculus; assay: Antidiabetic activity in STZ-induced Kunming mouse model of diabetes assessed as reduction in blood glucose level at 160 mg/kg, po administered daily via gavage for 8 weeks and measured at week 4; format: functional; settings: 672 h, time 4 weeks
# [15] = Inhibition of polyol pathway in STZ-induced Kunming mouse model of diabetes assessed as decrease in sorbitol level in kidney cortex at 80 mg/kg, po administered daily via gavage for 8 weeks and measured at 6 hrs post-final drug dose by fluorospectrophotometric analysis; format: functional; settings: 1344 h
# [16] = target: Aldo-keto reductase family 1 member B1 (Rattus norvegicus) (UniProt P07943); assay: Noncompetitive inhibition of Wistar rat lens ALR2 at 0.025 mM using varying level of D,L-glyeraldehyde as substrate in presence of NADPH by double reciprocal plot analysis; format: tissue-based
# Procedure, shortened: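 Rat ALR2 kinetics run under the assay conditions with inhibitor at 10 and 5 nM. Either D,L-glyceraldehyde varied (7.5-0.94 mM) with cofactor 0.025 mM, or NADPH varied (25-3.125) with glyceraldehyde 2.5 mM. Mode assigned from double-reciprocal plots.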
# [17] = Inhibition of polyol pathway in STZ-induced Kunming mouse model of diabetes assessed as decrease in sorbitol level in kidney cortex at 80 mg/kg, po administered QD via gavage for 4 weeks and measured at 6 hrs post-final drug dose by fluorospectrophotometric analysis; format: functional; settings: 672 h
# [18] = system: Mus musculus; assay: Reno-protective activity in STZ-induced Kunming mouse model of diabetes assessed as reduction in kidney lesions and appearance of normal structure at 80 to 160 mg/kg, po administered daily via gavage for 8 weeks by H and E staining based histological analysis; format: functional, organism-based; settings: dose 80-160 mg/kg
# [19] = system: Mus musculus; assay: Reno-protective activity in STZ-induced Kunming mouse model of diabetes assessed as urinary total protein excretion at 160 mg/kg, po administered daily via gavage for 8 weeks and measured at week 6 relative to control; format: functional; settings: time 6 weeks
# [20] = system: Mus musculus; assay: Antidiabetic activity in STZ-induced Kunming mouse model of diabetes assessed as reduction in blood glucose level at 80 mg/kg, po administered daily via gavage for 8 weeks and measured at week 2; format: functional; settings: 336 h, time 2 weeks
# [21] = target: Aldo-keto reductase family 1 member B1 (Rattus norvegicus, UniProt P07943); assay: Inhibition of Wistar rat lens ALR2 assessed as reduction in NADPH oxidation using D,L-glyceraldehyde and NADPH as substrate preincubated for 10 mins followed by substrate addition and measured for 4 mins by spectrophotometric analysis; format: tissue-based
# [22] = system: Mus musculus; assay: Antioxidant activity in STZ-induced diabetic Kunming mouse assessed as reduction in liver MDA level at 80 mg/kg, po administered daily via gavage for 8 weeks and measured at 6 hrs post-final drug dose relative to STZ-treated group; format: functional; settings: 1344 h
# [23] = target: Aldo-keto reductase family 1 member B1 (Rattus norvegicus) (UniProt P07943); assay: Potency index, ratio of IC50 of epalrestat to IC50 of compound for inhibition of Wistar rat lens ALR2 using D,L-glyceraldehyde and NADPH as substrate preincubated for 10 mins followed by substrate addition and measured for 4 mins by spectrophotometric analysis; format: tissue-based; settings: time 14.0 min
# Procedure, shortened: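 Aldose reductases (ALR2, ALR1) prepared from Wistar rats (200-250 g). NADPH loss followed at 340 nm for 4 min after substrate start, following 10 min preincubation. ALR2: pH 6.2 phosphate, 30 °C, NADPH 0.10 mM, D,L-glyceraldehyde 10 mM. ALR1: pH 7.2, 37 °C, NADPH 0.12 mM, D-glucuronate 20 mM. 0.5% DMSO; non-enzymatic rate subtracted. IC50 from log dose-response with ≥3 concentrations (20-80% inhibition), triplicate.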
# [24] = system: Mus musculus; assay: Reno-protective activity in STZ-induced Kunming mouse model of diabetes assessed as reduction in albumin to creatinine ratio at 160 mg/kg, po administered daily via gavage for 8 weeks; format: functional; settings: 1344 h
# [25] = Inhibition of polyol pathway in STZ-induced Kunming mouse model of diabetes assessed as decrease in sorbitol level in kidney cortex at 160 mg/kg, po administered daily via gavage for 8 weeks and measured at 6 hrs post-final drug dose by fluorospectrophotometric analysis; format: functional; settings: 1344 h
# [26] = system: Mus musculus; assay: Antioxidant activity in STZ-induced diabetic Kunming mouse assessed as increase in SOD level in kidney at 160 mg/kg, po administered daily via gavage for 8 weeks and measured at 6 hrs post-final drug dose; format: functional
compound,measurement,setting,value
COc1cc(/C=C/c2cccc3c2oc(=O)n3CC(=O)O)ccc1O,inhibition in vivo at 80 mg/kg,[1],9%
same,Activity,[2],78%
same,Activity,[3],Active
same,Activity,[4],150%
same,Activity,[5],Active
same,Activity,[6],Active
same,Activity,[7],39%
same,inhibition in vivo at 80 mg/kg,[8],24%
same,inhibition in vivo at 80 mg/kg,[9],16%
same,Activity,[10],170%
same,Activity,[11],Active
same,Activity,[12],50%
same,inhibition in vivo at 80 mg/kg,[13],67%
same,inhibition in vivo at 160 mg/kg,[14],23%
same,inhibition in vivo at 80 mg/kg,[15],19%
same,inhibition,[16],Active
same,inhibition in vivo at 80 mg/kg,[17],24%
same,Activity,[18],Active
same,Activity,[19],36%
same,inhibition in vivo at 80 mg/kg,[20],18%
same,IC50,[21],6.9 nM
same,inhibition in vivo at 80 mg/kg,[22],67%
same,Ratio IC50,[23],15
same,inhibition in vivo at 160 mg/kg,[24],79%
same,inhibition in vivo at 160 mg/kg,[25],18%
same,Activity,[26],38%

# — ChEMBL document CHEMBL4732211, “Multifunctional agents based on benzoxazolone as promising therapeutic drugs for diabetic nephropathy” (Eur J Med Chem, 2021)
